Laboratory results published in ChEMBL document CHEMBL1140839, “Carbamate-appended N-alkylsulfonamides as inhibitors of gamma-secretase” (Bioorg Med Chem Lett, 2008).
The source made the active and inactive calls. The rule behind the calls is not given here.

Columns and labels:
Gamma-secretase = assay: Inhibition of gamma secretase in human H4 cells assessed as reduction in amyloid beta40 level by ELISA; assay type: cell-based
How it was run: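 Cells were plated and allowed to attach, then the medium was replaced with Ultraculture containing compound at 1% final DMSO. After overnight incubation, Aβ40 in the conditioned medium was measured by sandwich ELISA (C-terminal Aβ40-specific capture antibody, HRP-labelled N-terminal Aβ antibody for detection). IC50 values are means of two experiments, each with 12 concentrations; intra-assay variance was <10%.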

[1] = Drug level in Tg2576 mouse plasma at 200 umol/kg, po after 3 hrs; assay type: ADME, organism-based; conditions: read-out: Drug uptake
How it was run: (§1)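 Tg2576 (βAPP-Swedish) transgenic mice received one oral dose of 200 μmol/kg. Plasma and brain drug concentrations (nM) were measured 3 h after dosing and reported as mean ± error.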

[2] = Drug level in Tg2576 mouse brain at 200 umol/kg, po after 3 hrs; assay type: ADME, organism-based; conditions: read-out: Drug uptake; how it was run: as §1
Mus musculus = assay: Reduction in amyloid beta level in Tg2576 mouse brain at 200 umol/kg, po after 3 hrs; assay type: functional
How it was run: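 Tg2576 (βAPP-Swedish) transgenic mice received one oral dose of 200 μmol/kg. Brain Aβ was measured 3 h later and expressed as % reduction.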

Row | Structure (SMILES) | IC50 (Gamma-secretase) | other results
1 | C[C@H](COC(=O)N(C)CCCn1ccnc1)N(c1cc(Cl)ccc1Cl)S(=O)(=O)c1ccc(Cl)cc1 | 0.48 nM | –
2 | C[C@H](COC(=O)NCCCn1ccnc1)N(c1cc(Cl)ccc1CO)S(=O)(=O)c1ccc(Cl)cc1 | 2.3 nM | –
3 | C[C@H](COC(=O)NCCCn1ccnc1)N(c1cc(Cl)ccc1Cl)S(=O)(=O)c1ccc(Cl)cc1 | 0.41 nM | –
4 | C[C@H](CCOC(=O)NCCn1ccnc1)N(c1cc(Cl)ccc1CO)S(=O)(=O)c1ccc(Cl)cc1 | 4 nM | –
5 | CCNC(=O)OC[C@@H](C)N(c1cc(Cl)ccc1CO)S(=O)(=O)c1ccc(Cl)cc1 | 10 nM | –
6 | C[C@H](COC(=O)N(CCCn1ccnc1)CC1CC1)N(c1cc(Cl)ccc1CO)S(=O)(=O)c1ccc(Cl)cc1 | 0.06 nM | concentration at 3 h [1]: 6.83 µM; concentration at 3 h [2]: 0.859 µM; Activity (Mus musculus): inactive
7 | C[C@H](COC(=O)NC(C)(C)C)N(c1cc(Cl)ccc1CO)S(=O)(=O)c1ccc(Cl)cc1 | 12 nM | –
8 | C[C@H](CCCN(C)S(C)(=O)=O)N(c1cc(Cl)ccc1CO)S(=O)(=O)c1ccc(Cl)cc1 | – | Activity (Mus musculus): 27%
9 | C[C@H](CCOC(=O)NCCCn1ccnc1)N(c1cc(Cl)ccc1CO)S(=O)(=O)c1ccc(Cl)cc1 | 7.7 nM | –
10 | CC(C)NC(=O)OC[C@@H](C)N(c1cc(Cl)ccc1CO)S(=O)(=O)c1ccc(Cl)cc1 | 12 nM | –
11 | CCN(CC)C(=O)OC[C@@H](C)N(c1cc(Cl)ccc1CO)S(=O)(=O)c1ccc(Cl)cc1 | 18 nM | –
12 | CCN(CCCn1ccnc1)C(=O)OC[C@@H](C)N(c1cc(Cl)ccc1CO)S(=O)(=O)c1ccc(Cl)cc1 | 0.06 nM | concentration at 3 h [1]: 0.73 µM; concentration at 3 h [2]: 0.227 µM; Activity (Mus musculus): 15%
13 | CCCNC(=O)OC[C@@H](C)N(c1cc(Cl)ccc1CO)S(=O)(=O)c1ccc(Cl)cc1 | 10 nM | –
14 | C[C@H](CCCn1cnnn1)N(c1cc(Cl)ccc1CO)S(=O)(=O)c1ccc(Cl)cc1 | – | Activity (Mus musculus): 41%
15 | C[C@H](COC(=O)NCCCn1ccnc1)N(c1cc(Cl)ccc1F)S(=O)(=O)c1ccc(Cl)cc1 | 0.66 nM | –
16 | CC(C)N(CCCn1ccnc1)C(=O)OC[C@@H](C)N(c1cc(Cl)ccc1CO)S(=O)(=O)c1ccc(Cl)cc1 | 19 nM | –
17 | CNC(=O)OC[C@@H](C)N(c1cc(Cl)ccc1CO)S(=O)(=O)c1ccc(Cl)cc1 | 15 nM | –
18 | C[C@H](COC(=O)NCCCn1ccnc1)N(c1cc(F)ccc1F)S(=O)(=O)c1ccc(Cl)cc1 | 1.2 nM | –
19 | C[C@H](COC(=O)NCCCn1ncnn1)N(c1cc(Cl)ccc1CO)S(=O)(=O)c1ccc(Cl)cc1 | 2.1 nM | –
20 | CCN(CCCn1ccnc1)C(=O)OC[C@@H](C)N(c1cc(Cl)ccc1Cl)S(=O)(=O)c1ccc(Cl)cc1 | 0.27 nM | concentration at 3 h [1]: 98.9 µM; concentration at 3 h [2]: 41.2 µM; Activity (Mus musculus): 50%
21 | C[C@H](COC(=O)N1CCCC1)N(c1cc(Cl)ccc1CO)S(=O)(=O)c1ccc(Cl)cc1 | 1.8 nM | –
22 | C[C@H](COC(=O)NC1CCCCC1)N(c1cc(Cl)ccc1CO)S(=O)(=O)c1ccc(Cl)cc1 | 5.6 nM | –
23 | C[C@H](COC(=O)NCCn1ccnc1)N(c1cc(Cl)ccc1CO)S(=O)(=O)c1ccc(Cl)cc1 | 0.93 nM | –
24 | CCC(C)NC(=O)OC[C@@H](C)N(c1cc(Cl)ccc1CO)S(=O)(=O)c1ccc(Cl)cc1 (stereo partly drawn) | 15 nM | –
